Bioassay records: PubChem BioAssay, several laboratories
Only some compounds are listed: those with a hit (about 1.7% of all), similar ones and a draw of the others.
CSN inh – inhibitors of CSN-mediated cullin deneddylation, primary screen, biochemical, fluorescence polarization, uHTS. 360,000 compounds, 0.38% hits. inhibition, % at 12.5 µM. Purified CSN, SCF-Nedd8-OG deneddylation. COP9 signalosome complex subunit 5 (Homo sapiens), Q92905. AID 651999, 2013;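 active = pattern-corrected inhibition above about 35%, with an unprinted fluorescence ratio check between 0.5 and 1.5, limit read from the data, passing the limit was not always enough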;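 note: 0% = enzyme with substrate and 100% = substrate without enzyme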
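Assay system: purified human Csn5 enzyme expressed in HEK293T cells; measure: % inhibition; also added: SCFSkp2-Nedd8OG substrate at 10 nM final; technique: fluorescence polarization; times: reaction 90 min, room temperature; medium: Tris buffer pH 7.5, NaCl, DTT, Tween-20, trehalose, ovalbumin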
IDE cell inh – human IDE inhibitors in live cells, primary screen, fluorescence polarization, HEK cells, FAbetaB substrate | inhibition, % at 5.59 µM | AID 434962, 2010 | 320,000 compounds, 0.41% hits | FAbetaB cleavage | Insulin-degrading enzyme (Homo sapiens), P14735;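 active = percent inhibition above the average of all tested compounds plus 3 SD, set per screening campaign, cut at about 16% in these data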;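 note: IDE supplied by intact live HEK cells; FP after avidin binding of uncleaved biotin substrate so inhibition keeps polarization high; 0% = DMSO wells and 100% = 60 µM reference IDE inhibitor Ii1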
Rpn11 inh – Rpn11 (PSMD14) deubiquitinase inhibitors, primary screen, biochemical, fluorescence polarization, uHTS; 26S proteasome non-ATPase regulatory subunit 14 (Homo sapiens), O00487; human 26S proteasome, Ub4-pepOG fluorescence polarization; 20S core pre-blocked with epoxomicin; inhibition, % at 20 µM; 360,000 compounds, 0.59% hits; AID 588493, 2011;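 active = inhibition at 20 µM, scaled to each plate's controls, above about 33%, limit read from the data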
HNF4A DNA FP – change in binding of human HNF4A to DNA, primary screen, biochemical, fluorescence polarization, FITC-DNA; AID 1224865, 2016; 1 h; 360,000 compounds, 0.3% hits; Hepatocyte nuclear factor 4-alpha (Homo sapiens), P41235; activity change, % at 10 µM; in the data active = activity change above about 30%, passing the limit was not always enough
Target sequence (P41235 whole entry, looked up): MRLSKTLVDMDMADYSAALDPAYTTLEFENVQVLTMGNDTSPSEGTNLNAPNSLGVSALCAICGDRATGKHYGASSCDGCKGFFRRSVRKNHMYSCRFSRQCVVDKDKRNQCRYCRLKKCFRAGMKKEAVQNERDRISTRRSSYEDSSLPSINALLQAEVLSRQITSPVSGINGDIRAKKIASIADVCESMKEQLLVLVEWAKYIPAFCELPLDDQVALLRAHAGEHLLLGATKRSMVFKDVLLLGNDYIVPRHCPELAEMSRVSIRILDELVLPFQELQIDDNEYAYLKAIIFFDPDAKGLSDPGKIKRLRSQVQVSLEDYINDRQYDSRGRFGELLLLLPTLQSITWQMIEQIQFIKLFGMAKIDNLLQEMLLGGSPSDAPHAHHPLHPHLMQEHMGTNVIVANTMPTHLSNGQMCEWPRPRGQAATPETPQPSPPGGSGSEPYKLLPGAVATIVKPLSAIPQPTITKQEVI
TPT1 inhibitor – Candida albicans TPT1 enzyme inhibitors, primary screen, biochemical, fluorescence polarization. 300,000 compounds, 0.81% hits. inhibition, % at 5 µM. recombinant caTPT1, FP RNA substrate dephosphorylation. AID 1962, 2009;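 active = inhibition above the mean of all tested compounds plus 3 SD, set per screening campaign, cut at about 24% in these data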;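 note: plate controls were DMSO alone for no effect and ferristatin control at 100 nM for full effect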
IDE cell activ – human IDE activators in live cells, primary screen, fluorescence polarization, HEK cells, FAbeta-B substrate; activation, % at 5.96 µM; FAbeta-B cleavage; 0% vehicle, 100% cell-free pure enzyme wells; Insulin-degrading enzyme (Homo sapiens), P14735; 340,000 compounds, 0.073% hits;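 active = activation above the mean of all tested compounds plus 3 SD, set per screening campaign, cut at about 17% in these data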
The depositor's hits bear a star; · = not tested or not shown.

SMILES | CSN inh | IDE cell inh | Rpn11 inh | HNF4A DNA FP | TPT1 inhibitor | IDE cell activ
O=C1NC[C@H](CC2CCCCC2)N(CCc2cccc3ccccc23)C1=O | 60* | · | · | 13 | · | ·
CSc1sc(-c2ccnc(=S)[nH]2)c(-c2ccccc2)c1C#N | -1 | -3 | 8 | 3 | 4 | ·
N#Cc1cc(N2CCCCC2)c([N+](=O)[O-])cc1C#N | 4 | 2 | 1 | 2 | -1 | 2
O=C(/C=C/Nc1ccc(S(=O)(=O)Nc2ncccn2)cc1)c1ccc(Cl)c(Cl)c1 | 12 | 9 | 54* | 5 | 4 | 0
COc1ccc(C2C(C#N)=C(N)Oc3cc(O)ccc32)cc1 (stereo not given) | -5 | · | 9 | 3 | · | -1
Cc1nc2sc(-c3ccccc3)cc2c(=O)n1/N=C/N(C)C | 7 | 6 | 3 | 1 | 6 | -3
Cc1cc(OC(=O)c2cccc(Cl)c2)c([N+](=O)[O-])c(=O)[nH]1 | 2 | 0 | -7 | -1 | 2 | 1
OCCCc1nc2n(n1)C(c1cccs1)C=C(c1ccccc1)N2 (stereo not given) | · | 78* | · | · | -49 | ·
O=S(=O)(Cc1noc(-c2ccc(Cl)cc2)n1)Cc1ccco1 | 38* | 5 | 17 | 14 | 1 | ·
O=[N+]([O-])c1cc(C(F)(F)F)cc([N+](=O)[O-])c1NCCCN1CCOCC1 | -4 | 4 | -4 | 62* | -3 | 4
COc1ccc(NC(=O)CN2C(=O)COc3ccc(S(=O)(=O)N4CCCCC4)cc32)c(OC)c1 | -4 | 1 | -2 | 1 | -1 | 6
COc1cc(C2C3CN(C)CC=C3C(C#N)=C(N)C2(C#N)C#N)ccc1OC(C)C (stereo not given) | -9 | 0 | -42 | -34 | 4 | -5
COc1ccc(OC)c(Nc2nc3nonc3nc2N2CCCCC2)c1 | 10 | -3 | · | 40* | -2 | 2
Cc1ccc(C(=O)NCCNC(=O)Cc2ccccc2)cn1 | 5 | -2 | -2 | 0 | -5 | 4
COc1ccc([C@H]2C[C@H](n3cc(COC(=O)c4ccccc4)nn3)[C@@H](O)CN2CC2CCCCC2)cc1 | -1 | · | 0 | 1 | · | ·
C=CCn1c(=O)c(C(=O)Nc2ccccc2S(N)(=O)=O)c(O)c2ccccc21 | 93* | -5 | 1 | 3 | 0 | 1
NNc1nc2c(-c3cccc(C(F)(F)F)c3)nnn2c2ccccc12 | 18 | · | · | 36* | · | -2
O=C(c1cnc(Cc2c[nH]c3ccccc23)c(I)c1)N1CCN(Cc2ccccc2)CC1 | 42* | · | 0 | 1 | · | ·
CC(=O)c1csc(COc2ccccc2)n1 | 2 | 8 | 2 | 63* | -2 | 1
CCOC(=O)c1c(C)[nH]c(C(=O)OCC(=O)N(CC)c2c(N)n(Cc3ccccc3)c(=O)[nH]c2=O)c1C | 2 | · | 8 | 4 | · | 0
CCN(CC)S(=O)(=O)c1cccc(C(=O)N/N=C/c2ccc(O)c(O)c2O)c1 | -12 | 6 | 5 | 3 | 10 | -21
COc1cc(NC(=O)Nc2nc(C(N)C3CCCCC3)cs2)cc(OC)c1OC (stereo not given) | 4 | · | 5 | -3 | · | ·
COc1ccccc1/C=C1\SC(=S)N(CC(=O)Nc2nnc(C)s2)C1=O | · | -2 | · | · | 2 | ·
O=C(NN1C(=O)/C(=C/c2cccc(O)c2)SC1=S)c1ccccc1O | -5 | -1 | -3 | 3 | 1 | 5
CC(OC(=O)c1c2c(nc3ccccc13)/C(=C\c1ccc3c(c1)OCO3)CCC2)C(=O)Nc1ccc(S(N)(=O)=O)cc1 (stereo not given) | -94 | · | -211 | -90 | · | 26*
COc1cc(NC(=O)N2CCNC2=O)cc(C(=O)Nc2cccc(C(F)(F)F)c2)c1 | -4 | 2 | -5 | 1 | 2 | 38*
